High-throughput results as filed in PubChem BioAssay.
Only some compounds are listed: those with a hit (about 1.4% of all), similar ones and a draw of the others.
PMI act – activators of human phosphomannose isomerase; activation factor at 20 µM; 0.005% of 190,000 active; purified human PMI, coupled resazurin fluorescence, 20 min; stronger effect = higher value; 1 = vehicle control, 0 substrate-free wells;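 active = activation factor of 2 or more at 20 µM, relative to plate controls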
Avidin bead fluor – compound fluoresces at 488/530 nm on avidin beads. compound fluorescence 488/530 nm, flow cytometry; stronger effect = higher value. fluorescence (KMESF) at 10 µM. 0.38% of 220,000 active. AID 1775; in the data active = fluorescence above about 47
GSH bead fluor – compound fluoresces at 488/530 nm on GSH beads. GSH beads flow cytometry, compound fluorescence 488/530 nm; stronger effect = higher value. fluorescence (KMESF) at 10 µM. 0.25% of 190,000 active; in the data active = fluorescence above about 89;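 note: glutathione beads carrying GST-tagged Bcl family fusion proteins plus one bare bead set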
p47phox inh – inhibitors of human p47phox binding; p47phox/p22phox peptide binding, fluorescence polarization, 2 h; inhibition, % at 24.7 µM; 0.53% of 220,000 active;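 active = inhibition above about 30%, limit read from the data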
Target sequence (P14598 whole entry, looked up): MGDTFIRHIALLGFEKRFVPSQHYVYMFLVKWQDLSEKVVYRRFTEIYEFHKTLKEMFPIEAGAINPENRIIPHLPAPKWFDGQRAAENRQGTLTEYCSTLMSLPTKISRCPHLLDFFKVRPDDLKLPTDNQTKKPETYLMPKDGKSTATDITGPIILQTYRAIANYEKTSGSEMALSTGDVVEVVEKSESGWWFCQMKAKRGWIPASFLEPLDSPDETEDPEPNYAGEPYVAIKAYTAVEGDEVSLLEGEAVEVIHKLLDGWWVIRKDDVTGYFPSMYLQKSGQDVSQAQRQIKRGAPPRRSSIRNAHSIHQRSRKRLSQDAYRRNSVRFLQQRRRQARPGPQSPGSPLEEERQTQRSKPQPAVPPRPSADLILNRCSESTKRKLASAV
PMI act satM6P – PMI (human) activation, high substrate; activation factor at 20 µM; 0.34% of 190,000 active; P34949; coupled PMI enzyme assay, resazurin fluorescence, 20 min; stronger effect = higher value; 1 = untreated enzyme, 0 = substrate-free blank; AID 1216;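 active = activation factor of 2 or more at 20 µM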
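Test system – human PMI in coupled enzyme assay · Timing – 20 min incubation at room temperature · Detection – Diaphorase-driven resazurin-to-resorufin fluorescence, excitation 544, emission 590 nm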
Diaph act CS – activates diaphorase or chemically reduces, flagging diaphorase assay artifacts. Diaphorase/resazurin coupled assay, resorufin fluorescence, 16 min; stronger effect = higher value; 1 = vehicle wells, 0 = NADH-free wells. activation factor at 20 µM. 0.005% of 190,000 active;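 active = diaphorase activity raised at least twofold by the compound at 20 µM; inactive = activation factor below 2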
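Measured by – red resorufin fluorescence at 544/590 nm excitation/emission · Test system – Clostridium kluyveri diaphorase, purified enzyme · Incubation – reaction time 16 min, room temperature · Buffer or medium – 50 mM HEPES pH 7.4 with 4.542 mM MgCl2, 0.005% Tween 20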
Large screens that a line does not name were inactive.

COc1ccc2c(CC(=O)Nc3ccc(OC)nc3)coc2c1	p47phox inh 34.7
Cc1ccc(-c2nc3sc(C(N)=O)c(N)c3c3c2CCCC3)cc1	PMI act satM6P 2.4
COC(=O)C1=C(C(=O)OC)C2C(C)=CC(C)=CN2C(C(=O)OC)=C1C(=O)OC (centres undefined)	none
Cc1cc(C(=O)CCC(=O)N2CCN(c3ccccc3F)CC2)c(C)s1	none
CNC(=O)c1csc(-c2ccc(Cl)cc2)n1	none
COc1ccc(-c2cc3ccccc3oc2=O)cc1NC(=O)c1ccc([N+](=O)[O-])o1	p47phox inh 40.2
CCOC(=O)C(=O)NNc1ccccc1C	PMI act satM6P 2.2
CCN(CC)CCn1c(=N)n(CCOc2ccccc2)c2ccccc21	none
Cc1nc(NC(=S)NC(=O)c2cccs2)sc1C(=O)N(C)C	none
O=C(O)c1cc(N2N=C(C(F)(F)F)/C(=C/C=C/c3ccco3)C2=O)ccc1Cl	PMI act satM6P 2.2
CCCSc1nc2c(cnn2-c2ccccc2)c(=O)n1N	none (no result: PMI act, GSH bead fluor, PMI act satM6P, Diaph act CS)
CCC(O)CC(C(=O)NNc1ccccc1)C(=O)NNc1ccccc1 (centres undefined)	PMI act satM6P 2.8
COc1ccc(NC(=O)CSc2nncc3ccccc23)cc1	none
O=C(Nc1ncn[nH]1)c1ccc(Cl)c(S(=O)(=O)Nc2ccc(Cl)cc2)c1	PMI act satM6P 2.1
O=C(Nc1ccccc1Br)C(=O)N1CCCC1	none
C=CCC1c2cccc(C(=O)O)c2C(=O)N1c1cccc(C)c1 (centres undefined)	none
O=S(NCc1ccco1)C12CC3CC(CC(C3)C1)C2 (centres undefined)	PMI act satM6P 2
COCC(=O)N(C)C1(c2nnnn2CCOC(=O)Nc2ccc(Cl)cc2)CCCCC1	none
CCSc1nnc(NC(=O)CSc2nc3c(c(=O)n2-c2ccccc2)SCC3)s1	GSH bead fluor 147
O=C(COc1ncnc2ccccc12)N1CCN(S(=O)(=O)c2ccc(Cl)cc2)CC1	GSH bead fluor 264
COc1ccc(CNC(=O)c2noc(C(C)C)c2[N+](=O)[O-])cc1	none
C=C(C)COc1ccc2c(CC)cc(=O)oc2c1C	none
CCc1cc2c(=O)nc3n(c2s1)Cc1ccccc1/C3=C(/O)c1ccccc1Cl	p47phox inh 74
CC(C)NC(=O)C(=O)NNC(=O)C12CC3CC(CC(C3)C1)C2	GSH bead fluor 109
COc1ccc2c(Cl)c(C(=O)N/N=C/c3ccc4c(c3)OCO4)sc2c1	none
O=C(CCCN1C(=O)c2ccccc2C1=O)NC1=NCCS1	GSH bead fluor 259
CCc1ccc(CN2CCN(C(=O)c3cccc(OC)c3OC)CC2)cc1	none
COc1ccc(NC(=O)NC2CCN(C(C)C)CC2)c(OC)c1	none
N/C(=N\OC(=O)c1cccs1)c1ccccc1	Avidin bead fluor 51
COc1ccc2c(CC(=O)Nc3ccccc3N3CCOCC3)coc2c1	none (no result: PMI act, GSH bead fluor, PMI act satM6P, Diaph act CS)
Cc1ccccc1NC(=O)CSc1ccsc1[N+](=O)[O-]	none
OC(c1ccccn1)c1c[nH]c2ccccc12 (centres undefined)	p47phox inh 35
Cc1cc2nc(-c3ccc(SCC(=O)Nc4ccc5c(c4)OCCO5)nc3)[nH]c2cc1C	Avidin bead fluor 53
COc1ccc(CNS(=O)(=O)c2ccc(S(=O)(=O)N3CCCCC3)cc2)cc1	none (no result: Avidin bead fluor, GSH bead fluor, p47phox inh)
CCN(CC)C(=O)Cn1cnc2sc(C(=O)N3CCN(Cc4ccc5c(c4)OCO5)CC3)c(C)c2c1=O	none
Cc1ccc(N(CN2C(=O)C3CC=CCC3C2=O)C(=O)c2ccco2)cc1Cl (centres undefined)	none
CCOC(=O)Cn1cc(/C=N/NC(=O)CC#N)c2ccccc21	none (no result: PMI act, GSH bead fluor, PMI act satM6P, Diaph act CS)
CC(=O)NC(=S)Nc1ccc(NC(=O)COc2ccc(Cl)cc2Cl)cc1	Avidin bead fluor 78
Cc1sc2ncn(CC(=O)NCCCC(=O)N3CCN(c4ccccn4)CC3)c(=O)c2c1C	none
NC1=NC(c2cccc(O)c2)n2c(nc3ccccc32)N1 (centres undefined)	none
CCOC(=O)CCc1c(C)nc2cc(-c3ccc(F)cc3)[nH]n2c1=O	none (no result: p47phox inh)
COc1cc2c(cc1OC)C(c1ccc(-c3ccc(Cl)cc3Cl)o1)=NCC2	none
COC(=O)c1ccc(NS(=O)(=O)c2cccc3cccnc23)cc1	p47phox inh 49
Cc1cccc(NCc2cc(Cl)ccc2O)n1	none
Cc1ccc2nc(SCC(=O)NCc3ccco3)c(C#N)cc2c1	p47phox inh 33
O=C(O)/C(=C/c1ccco1)NC(=O)c1ccccc1	none
Cc1nn(Cc2ccc(Cl)cc2)c(C)c1NC(=O)CSc1nc2c(c(C(F)(F)F)n1)CCc1ccccc1-2	p47phox inh 44.9
O=C(NCc1ccco1)C1CCN(Cc2ccc(F)cc2)CC1	none
CCOc1ccc2c(c1)n(CO)c(=S)n2CO	Avidin bead fluor 104
COc1ccc(NC(=O)CN2C(=O)/C(=C3\SC(=S)N(C4CCS(=O)(=O)C4)C3=O)c3ccccc32)cc1 (centres undefined)	p47phox inh 52.4 (no result: PMI act, GSH bead fluor, PMI act satM6P, Diaph act CS)
Cc1cc(NC(=O)c2ccccc2Cl)n(C(C)(C)C)n1	none (no result: PMI act, GSH bead fluor, PMI act satM6P, Diaph act CS)
Cc1sc2ncn(CC(=O)NCCCC(=O)N3CCN(c4ncccn4)CC3)c(=O)c2c1C	Avidin bead fluor 52
CC(=O)NC1CC(C)(C)N(OC(C)=O)C(C)(C)C1	Avidin bead fluor 53
COc1ccc2[nH]c3c(C)c4ccncc4c(C)c3c2c1	p47phox inh 92 (no result: PMI act, GSH bead fluor, PMI act satM6P, Diaph act CS)
CCOC(=O)Cn1c(=O)oc2cc(S(=O)(=O)NCc3ccccn3)ccc21	none
CCC(=O)NC(Nc1ncc(C)s1)(C(=O)OC)C(F)(F)F (centres undefined)	GSH bead fluor 124
Cc1ccc2nc(Cl)c(/C=N/NC(=O)[C@H]3C[C@@H]3c3ccccc3)cc2c1	p47phox inh 30.5
CCOc1ccc(OCC)c(NC(=O)C2CCN(c3ncccn3)CC2)c1	none
O=C(Nc1ncc2c(n1)-c1ccccc1OC2)c1ccc(Cl)cc1Cl	none
Nc1cnn(Cc2ccccc2F)c1	none
CCN1CCN(Cc2ccc(NC(=O)c3cc(NC(=O)c4ccc5n[nH]nc5c4)cc(OC)c3)cc2C(F)(F)F)CC1	none (no result: PMI act, GSH bead fluor, PMI act satM6P, Diaph act CS)
COC(=O)C(C)N1C(=O)S/C(=C/c2cc(C)n(-c3ccccn3)c2C)C1=O (centres undefined)	GSH bead fluor 267
O=C(O)/C(=C\c1ccco1)NC(=O)c1cccc2ccccc12	p47phox inh 127
COc1ccccc1NC(=O)/C(=C\c1cccs1)NC(=O)c1ccco1	Avidin bead fluor 49 (no result: PMI act, GSH bead fluor, PMI act satM6P, Diaph act CS)
